A selection: hits, their analogues and other compounds. The true share with any hit is near 1.8%.
NR2E3 ag-1: NR2E3 (human) agonism | inhibition of corepressor binding, % at 4.78 µM | Q9Y5X4 | actives 0.12% (n = 320,000) | AID 2300 | GST-NR2E3/biotin-RetCOR TR-FRET, 1536-well;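 active = percent inhibition above the cutoff of mean plus 3 SD of all tested compounds, set per screening campaign, cut at about 20% in these data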;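 note: 0% = DMSO wells and 100% = biotin wells as full block of FRET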
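Test system: GST-NR2E3 and biotin-RetCOR proteins | Quantity: 1.35 nM GST-tagged NR2E3 final | Medium: Tris pH 7.5 | Also added: 7 nM biotin-RetCOR | Dosing: Compound at 4.8 µM, single dose | Timing: 5 h at 4 °C | Detection: Time-resolved FRET | Read-out basis: Percent inhibition | Benchmarks: Biotin wells as high control, 0.6% DMSO wells as low control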
GalR3 antag: blocks the human galanin receptor 3. HEK293 GalR3-CNG cAMP membrane potential fluorescence; galR3 body fused to GalR1 C-terminus. inhibition, % at 3 µM. actives 0.44% (n = 360,000);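 active = inhibition above the screen-wide average plus 3 SD, cut at about 13% in these data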;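 note: forskolin and galanin both at EC90 stimulate the cells; cAMP rise reported by CNG channel membrane potential dye signal; 0% = forskolin plus galanin with DMSO and 100% = forskolin alone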
Target sequence (O60755 1-299 limits assumed): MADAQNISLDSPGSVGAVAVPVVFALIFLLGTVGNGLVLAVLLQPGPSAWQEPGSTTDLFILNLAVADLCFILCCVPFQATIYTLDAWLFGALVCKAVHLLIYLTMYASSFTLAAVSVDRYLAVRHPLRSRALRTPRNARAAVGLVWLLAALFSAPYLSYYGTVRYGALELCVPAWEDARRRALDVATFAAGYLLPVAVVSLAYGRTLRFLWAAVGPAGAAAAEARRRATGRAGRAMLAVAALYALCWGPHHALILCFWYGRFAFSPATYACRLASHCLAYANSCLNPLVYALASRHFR
NR2E3 ag-2: activates human NR2E3 receptor; actives 0.35% (n = 360,000); CHO-S Gal4-NCOR/VP16-NR2E3 two-hybrid, luciferase; inhibition of corepressor binding, % at 3.98 µM; Q9Y5X4;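 active = inhibition above the mean of all tested compounds plus 3 SD, cut at about 70% in these data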;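 note: 0% = DMSO with NR2E3 transfected cells and 100% = cells lacking NR2E3 construct; higher means lower luciferase signal from less NR2E3 corepressor binding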
PG9 binder: PG9 antibody binding by small molecule | inhibition, % at 6.7 µM | actives 0.43% (n = 360,000) | TR-FRET gp120-PG9 antibody binding | AID 624416; in the data active = inhibition above about 8.5%
Rev-erbA mod: modulators of human Rev-erb alpha DNA binding; P20393; Rev-erbα–FITC-DNA binding, fluorescence polarization, 90 min; activity, % at 10 µM; actives 0.79% (n = 370,000); AID 1259318;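 active = activity above about 14%, limit read from the data; passing the limit was not always enough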;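 note: 0% = DMSO wells with 35 nM protein and 100% = DMSO wells with 750 nM protein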
GalR3 conf: confirmation of human galanin receptor 3 antagonists | shares compounds with GalR3 antag | inhibition, % at 3 µM | AID 652245 | HEK293 GalR3 CNG cAMP biosensor, membrane potential fluorescence; galR3 fused to GalR1 carboxy tail; challenged with forskolin and galanin at EC90 | actives 59% (n = 1,600);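 active = inhibition above the primary screen's cutoff, the mean inhibition of all screened compounds plus 3 SD, cut at about 13% in these data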;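 note: 0% = forskolin plus galanin and 100% = forskolin alone with DMSO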
CNG parental: parental cell agonism counter-screen for GalR3 antagonists; shares compounds with GalR3 antag; HEK293-CNG parental cells, cAMP membrane potential fluorescence; normalised: DMSO wells 0%, forskolin wells 100%; activation, % at 3 µM; actives 10% (n = 1,600); AID 652268; in the data active = activation above about 1.3%
Active calls of the source: *; x = not tested or not shown; ! = not confirmed by another sample.

SMILES	NR2E3 ag-1	GalR3 antag	NR2E3 ag-2	PG9 binder	Rev-erbA mod	GalR3 conf	CNG parental
Cc1ccccc1NC(=O)c1c(C)nc(SCC(=O)OCc2ccccc2)c(C#N)c1-c1ccc(F)cc1	-3	-2	4	-1	6	x	x
CCOC(=O)C1CCN(C(=O)Cc2cccc3ccccc23)CC1	3	16*	-10	1	-3	0	0
CCOC(=O)c1ccc(NC(=O)c2ccc(CN3CCc4ccccc4C3)cc2)cc1	3	71*	-2	-2	0	110*	0
C/C(O)=c1/c(=O)nc2cccc3c2=c1c1ccccc1c3=O	x	19*	-38	0	-1	14*	0
CN1/C(=C/C(=O)c2ccc(Cl)cc2)Sc2cc3c(cc21)OCO3	-1	-3	-89	-27	-31	x	x
CC(=O)c1ccc(NC(=O)Nc2ccc(Br)cc2C)cc1	0	13*	9	7	x	-3	0
CS(=O)(=O)c1ccc2nc(NC(=O)c3ccccc3)sc2c1	0	-4	-111	0	0	x	x
OC(c1ccccc1)(c1ccccc1)C1CCN(CCCOc2ccc(-c3ccc(F)cc3F)cc2)CC1	x	-6	x	3	-5	x	x
COC(=O)[C@]12C[C@H](CC(=O)NCCCCc3ccccc3)C(=O)N(CCC3=CCCCC3)C1=C[C@H](C(C)C)O[C@@H]2C1CC1	x	x	x	x	4	x	x
O=C(O)c1cnn(-c2nc(-c3ccc(F)cc3)cs2)c1C(F)(F)F	6	-1	-99	4	2	x	x
CN(C)S(=O)(=O)N1CCC(Oc2ccc(C(=O)NC3Cc4ccccc4C3)cc2)CC1	1	30*	-33	0	1	99*	0
CC(=O)O[C@@H]1CCC[C@@]2(C(=O)N(Cc3ccccc3)c3ccc(-c4c(C)noc4C)cc32)[C@H]1NC(=O)CCc1ccccc1	x	x	x	x	-2	x	x
O=C(CSC1=Nc2ccccc2C2CC=NN12)Nc1ccc2c(c1)OCO2 (stereo unspecified)	x	20*	-49	-2	9	10	0
Cc1cc(Br)ccc1OCC(=O)NNC(=O)c1ccc(NC(=O)C2CC2)cc1	-3	50*	-4	1	7	36*	0
C=CCC12C=C(OC)C(=O)C(C1=O)C(c1ccc(OC)cc1)C2C (stereo unspecified)	x	x	x	x	-9	x	x
Cc1ccc(Cc2cnc(N3C(=N)SC(c4ccccc4)C3=O)s2)cc1 (stereo unspecified)	-4	1	37	-2	5	x	x
CCOC(=O)C1=NOC(C(C)=O)(C(=O)NC2CCCC2)C1 (stereo unspecified)	x	x	x	x	-1	x	x
Cc1ccc(N2C(=O)c3cccc4c([N+](=O)[O-])ccc(c34)C2=O)c2cccnc12	0	14*	-16	-1	-1	17*	0
CCCn1c(SCc2ccc(Cl)cc2)nc2c1c(=O)[nH]c(=O)n2C	4	14*	-9	-2	-4	32*	1.3*
CCCCCCCCN1C(=O)[C@@H](CC(=O)NCc2ccccc2)C[C@@]2(C(=O)OC)C1=C[C@H](C(C)C)O[C@@H]2C1CC1	x	x	x	x	3	x	x
CCCC(=O)NC1CCCc2c1cnn2-c1ccc(C)c(C)c1 (stereo unspecified)	-2	-2	-56	-1	8	x	x
NC(=O)c1sc(=S)n2c1[nH]c(=O)c1sccc12	-2	67*	-15	-3	0	-3	1
c1ccc(CN2CCC(N3CCN(Cc4ccc5c(c4)OCO5)CC3)CC2)cc1	2	40*	-12	-1	-5	0	6.0*
O=C(NNC(=O)c1ccccc1O)c1ccc(Cl)c(S(=O)(=O)N2CCc3ccccc32)c1	0	29*	-24	0	-1	60*	-2
O=[N+]([O-])c1cc(S(=O)(=O)NCc2ccco2)ccc1NN=Cc1ccccn1	x	-7	x	-2	-31	x	x
SMILES	NR2E3 ag-1	GalR3 antag	NR2E3 ag-2	PG9 binder	Rev-erbA mod	GalR3 conf	CNG parental
Cc1cc(Br)cn2c(Cc3ccccc3C(F)(F)F)c(-c3ccco3)nc12	x	18*	x	-5	-4	45*	1
COc1ccc(CNCC#Cc2ccc(C(F)(F)F)cc2)c(OC)c1	x	x	x	x	-5	x	x
Cn1c(N)c(C(=O)c2ccc(Cl)cc2)c(=O)n(C)c1=O	2	-5	-14	0	-4	x	x
COc1cccc(CN(C)C(=O)CNC(=O)c2cccs2)c1OC	2	-3	6	0	-8	x	x
Cc1oc(-c2ccccc2)cc1C(=O)Nc1ccccc1	4	-6	-82	0	2	x	x
Cc1cc2cc3c(cc2nc1SCC(=O)O)OCCO3	15	-5	-3	6	3	x	x
O=S(=O)(c1ccccc1)N1CCC(O)(CSc2ccc(F)cc2)CC1	2	72*	16	0	-6	44*	-1
COc1ccc(NC(=O)C2Cc3c(-c4cccc(C(N)=O)c4)ccnc3O2)cc1OC (stereo unspecified)	x	-7	-3	0	2	x	x
Cn1c(CN2CCCCC2)nc2cc(NC(=O)c3ccc(Cl)cc3)ccc21	-1	81*	-6	2	-2	48*	0
Cn1c(=O)cc(-c2ccccc2)c2ccccc21	4	-5	5	0	3	x	x
CCOC(=O)c1ccc(NC(=O)c2ccc(CN3CCOCC3)cc2)cc1	0	94*	-9	0	-1	110*	0
CCOC(=O)c1[nH]c2ccc(OC)cc2c1NS(=O)(=O)c1ccc(Cl)s1	1	103*	-6	-2	-8	92*	0
Cc1[nH]c2ccc(C(=O)NCCCN3CCN(C)CC3)cc2c1C	-2	15*	1	-4	-2	-4	0
COc1ccccc1-n1c(-c2ccccc2)c[n+]2c1CCc1ccccc1-2	4	53*	1	-1	-3	68*!	1.6*
Cc1cc(C)c2nc(N3C(=O)C(O)=C(C(=O)c4ccco4)C3c3ccc(O)cc3)sc2c1 (stereo unspecified)	5	45*	-71	-1	-6	12	1
CC(CCc1ccc(O)cc1)NCc1ccc(Br)cc1 (stereo unspecified)	7	31*	18	-1	4	58*	1
Cc1cc(Br)cn2c(Cc3cccc(Cl)c3)c(-c3ccco3)nc12	x	40*	-53	-2	-3	41*	0
Cc1cc(NC(=O)COC(=O)C(Cc2ccccc2)NC(=O)c2ccco2)no1 (stereo unspecified)	1	13*	8	2	-6	14*	0
CCOC(=O)c1ccc(-c2c(-c3cc(OC)c(OC)c(OC)c3)noc2C)cc1F	1	x	-5	0	-3	5	3.8*
CCOC(=O)[C@]12CCCC=C1N(CCCOC)C(=O)[C@@H]2CC(=O)NCc1ccc(OC)c(OC)c1	x	x	x	x	-2	x	x
C=CCN1C(=O)[C@@H](CC(=O)NCc2ccc(OC)c(OC)c2)[C@]2(C(=O)OCC)CCCCC/C=C/12	x	x	x	x	1	x	x
COc1cc(NC(=O)C2CCCN(S(=O)(=O)c3ccccc3[N+](=O)[O-])C2)cc(OC)c1 (stereo unspecified)	x	x	x	x	1	x	x

Compound activity from PubChem.
